According to ChEMBL document CHEMBL5346953, “Dual Piperidine-Based Histamine H3 and Sigma-1 Receptor Ligands in the Treatment of Nociceptive and Neuropathic Pain” (J Med Chem, 2023):
Each block holds one compound with its values, some of them ahead of it. Activity calls are given as the source filed them.

Columns and labels:
Mus musculus [1] = test: Antiallodynic activity against oxaliplatin-induced peripheral neuropathy mouse model assessed as increase in pain threshold baseline at late phase at 15 mg/kg,ip followed by oxaliplatin treatment measured after 7 days by von frey test; format: functional; conditions: time 7 day
In short: (§1)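 Mice with oxaliplatin-induced neuropathy were given the drug as a single dose at 5, 10 or 15 mg/kg. Tactile allodynia was measured by von Frey 3 h (early phase) and 7 days (late phase) after neuropathy induction. Thresholds are expressed relative to each group's pre-oxaliplatin baseline.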

[2] = Neurotoxicity against mouse assessed as reduction in spontaneous locomotor activity at 15 mg/kg,ip observed after 30 mins of administration; format: toxicity, organism-based; conditions: in vivo, 0.5 h
In short: (§2)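 Spontaneous locomotor activity was recorded in mice after i.p. dosing at 15 or 30 mg/kg, compared with vehicle, as a test of sedation. Analysis was one-way ANOVA. […]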

Mus musculus [3] = test: Analgesic activity in CCI-induced neuropathic pain mouse model assessed as increase in mechanical paw withdrawal threshold at 10 mg/kg,ip administration measured after 180 mins by von frey test; format: functional, organism-based
In short: (§3)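 CCI mice tested 14 days after sciatic nerve injury. Groups received i.p. vehicle or drug at 5, 10 or 15 mg/kg. Baselines were taken before injection, with n = 7–8 per group. Read-outs were von Frey (ipsilateral and contralateral paw) at 30, 90 and 180 min, cold plate at 35, 95 and 185 min, and tail flick at 40, 100 and 190 min. Values are %MPE (mean ± SEM), analysed by one-way ANOVA with Bonferroni post hoc.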

Mus musculus [4] = test: Antiallodynic activity against oxaliplatin-induced peripheral neuropathy mouse model assessed as increase in pain threshold baseline at late phase at 10 mg/kg,ip followed by oxaliplatin treatment measured after 7 days by von frey test; format: functional; conditions: time 7 day; in short: as §1
Mus musculus [5] = test: Effect in loperamide-induced antinociception mouse assessed as increase in struggle response latency at ip administration; format: functional, organism-based
Mus musculus [6] = test: Analgesic activity in CCI-induced neuropathic pain mouse model assessed as effect on thermal stimuli at 10 mg/kg,ip administration measured after 185 mins by cold plate test; format: functional, organism-based; in short: as §3
Mus musculus [7] = test: Analgesic activity in CCI-induced neuropathic pain mouse model assessed as effect on withdrawal threshold at 15 mg/kg,ip administration measured after 90 mins by von frey test; format: functional, organism-based; in short: as §3
[8] = Neurotoxicity against mouse assessed as impairment of motor coordination at 15 mg/kg,ip administration at 18 rpm by rotarod test; format: toxicity, organism-based; conditions: in vivo
In short: (§4)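 Mice received 15 mg/kg i.p. or vehicle. Motor coordination was then measured as time on the rotarod, at 18 and 24 rpm, with a maximum of 60 s.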

Mus musculus [9] = test: Analgesic activity in CCI-induced neuropathic pain mouse model assessed as effect on spinal response at 10 mg/kg,ip administration measured after 40 mins by tail flick test; format: functional, organism-based; in short: as §3
Mus musculus [10] = test: Antiallodynic activity against oxaliplatin-induced peripheral neuropathy mouse model assessed as increase in pain threshold baseline at late phase at 5 mg/kg,ip followed by oxaliplatin treatment measured after 7 days by von frey test; format: functional; conditions: time 7 day; in short: as §1
Mus musculus [11] = test: Analgesic activity in CCI-induced neuropathic pain mouse model assessed as increase in mechanical paw withdrawal threshold at 5 mg/kg,ip administration measured after 30 mins by von frey test; format: functional, organism-based; in short: as §3
Mus musculus [12] = test: Analgesic activity in CCI-induced neuropathic pain mouse model assessed as effect on thermal stimuli at 5 to 15 mg/kg,ip administration measured after 35 mins by cold plate test; format: functional, organism-based; conditions: dose 5-15 mg/kg; in short: as §3
Mus musculus [13] = test: Antinociceptive activity in Capsaicin-induced nociceptive mouse model assessed as reduction in biting behavior at 10 to 30 mg/kg,ip administration followed by capsaicin treatment; format: functional, organism-based; conditions: dose 10-30 mg/kg
In short: (§5)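 Capsaicin was injected intraplantarly into mice pretreated with 10, 15 or 30 mg/kg, with 1% Tween 80 as vehicle. Licking/biting time was scored for 5 min after injection, with 8–10 mice per group, as mean ± SEM. Analysis was one-way ANOVA with Dunnett's test. ED50 was estimated from the dose–response.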

Mus musculus [14] = test: Antinociceptive activity in Capsaicin-induced nociceptive mouse model assessed as reduction in paw licking at 10 to 30 mg/kg,ip administration followed by capsaicin treatment; format: functional, organism-based; conditions: dose 10-30 mg/kg; in short: as §5
Mus musculus [15] = test: Analgesic activity in CCI-induced neuropathic pain mouse model assessed as effect on withdrawal threshold at 15 mg/kg,ip administration measured after 180 mins by von frey test; format: functional, organism-based; in short: as §3
Mus musculus [16] = test: Anti-hyperalgesic activity in CCI-induced neuropathic pain mouse model assessed as effect on thermal stimuli at 5 to 15 mg/kg,ip administration measured after 95 mins by cold plate test; format: functional, organism-based; conditions: dose 5-15 mg/kg; in short: as §3
Mus musculus [17] = test: Analgesic activity in CCI-induced neuropathic pain mouse model assessed as effect on spinal response at 10 mg/kg,ip administration measured after 100 mins by tail flick test; format: functional, organism-based; in short: as §3
Mus musculus [18] = test: Analgesic activity in CCI-induced neuropathic pain mouse model assessed as increase in mechanical paw withdrawal threshold at 10 mg/kg,ip administration measured after 90 mins by von frey test; format: functional, organism-based; in short: as §3
Mus musculus [19] = test: Analgesic activity in CCI-induced neuropathic pain mouse model assessed as increase in mechanical paw withdrawal threshold at 10 mg/kg,ip administration measured after 30 mins by von frey test; format: functional, organism-based; in short: as §3
Mus musculus [20] = test: Antiallodynic activity against oxaliplatin-induced peripheral neuropathy mouse model assessed as increase in pain threshold baseline at early phase at 15 mg/kg,ip followed by oxaliplatin treatment measured after 3 hrs by von frey test; format: functional; in short: as §1
Mus musculus [21] = test: Analgesic activity in CCI-induced neuropathic pain mouse model assessed as increase in contralateral paw withdrawal threshold at 10 mg/kg,ip administration measured after 90 mins by von frey test; format: functional, organism-based; in short: as §3
Mus musculus [22] = test: Analgesic activity in CCI-induced neuropathic pain mouse model assessed as effect on spinal response at 5 mg/kg,ip administration measured after 40 mins by tail flick test; format: functional, organism-based; in short: as §3
Mus musculus [23] = test: Antinociceptive activity in loperamide-induced mouse assessed as increase in struggle response latency struggle response latency at 25 ug,ip administration in presence of naloxone-methiodide; format: functional, organism-based; conditions: dose 25.0 µg
Mus musculus [24] = test: Antiallodynic activity against oxaliplatin-induced peripheral neuropathy mouse model assessed as increase in pain threshold baseline at early phase at 5 mg/kg,ip followed by oxaliplatin treatment measured after 3 hrs by von frey test; format: functional; in short: as §1
Mus musculus [25] = test: Analgesic activity in CCI-induced neuropathic pain mouse model assessed as effect on tactile allodynia at 10 mg/kg,ip administration measured after 30 to 180 mins by von frey test; format: functional, organism-based; conditions: time lower 30.0 min, time upper […]; in short: as §3
Mus musculus [26] = test: Analgesic activity in CCI-induced neuropathic pain mouse model assessed as effect on thermal stimuli at 5 mg/kg,ip administration measured after 185 mins by cold plate test; format: functional, organism-based; in short: as §3
[27] = Neurotoxicity against mouse assessed as effect in spontaneous locomotor activity by measuring effective dose at ip administration observed after 30 mins; format: toxicity, organism-based; conditions: in vivo, 0.5 h; in short: as §2
[28] = Neurotoxicity against mouse assessed as reduction in spontaneous locomotor activity at 30 mg/kg,ip observed after 30 mins of administration; format: toxicity, organism-based; conditions: in vivo, 0.5 h; in short: as §2
Mus musculus [29] = test: Antinociceptive activity in mouse assessed as effect on struggle response latency at 25 ug,ip administration; format: functional, organism-based; conditions: dose 25.0 µg
Mus musculus [30] = test: Analgesic activity in CCI-induced neuropathic pain mouse model assessed as effect on withdrawal threshold at 15 mg/kg,ip administration measured after 30 mins by von frey test; format: functional, organism-based; in short: as §3
Mus musculus [31] = test: Antiallodynic activity against oxaliplatin-induced peripheral neuropathy mouse model assessed as increase in pain threshold baseline at early phase at 10 mg/kg,ip followed by oxaliplatin treatment measured after 3 hrs by von frey test; format: functional; in short: as §1
Mus musculus [32] = test: Antinociceptive activity in loperamide-induced mouse assessed as increase in struggle response latency struggle response latency at 25 ug,ip administration in presence of PRE-084; format: functional, organism-based; conditions: dose 25.0 µg
[33] = Neurotoxicity against mouse assessed as impairment of motor coordination at 15 mg/kg,ip administration at 24 rpm by rotarod test; format: toxicity, organism-based; conditions: in vivo; in short: as §4
Histamine H3 receptor = Histamine H3 receptor (Homo sapiens, UniProt Q9Y5N1); test: Inhibition of recombinant human histamine H3 receptor stably expressed in HEK293 cells assessed as increase in cAMP accumulation in presence of forskolin incubated for 30 mins by TR-FRET LANCE assay; format: functional, cell-based
Sequence of Histamine H3 receptor (Q9Y5N1 whole entry): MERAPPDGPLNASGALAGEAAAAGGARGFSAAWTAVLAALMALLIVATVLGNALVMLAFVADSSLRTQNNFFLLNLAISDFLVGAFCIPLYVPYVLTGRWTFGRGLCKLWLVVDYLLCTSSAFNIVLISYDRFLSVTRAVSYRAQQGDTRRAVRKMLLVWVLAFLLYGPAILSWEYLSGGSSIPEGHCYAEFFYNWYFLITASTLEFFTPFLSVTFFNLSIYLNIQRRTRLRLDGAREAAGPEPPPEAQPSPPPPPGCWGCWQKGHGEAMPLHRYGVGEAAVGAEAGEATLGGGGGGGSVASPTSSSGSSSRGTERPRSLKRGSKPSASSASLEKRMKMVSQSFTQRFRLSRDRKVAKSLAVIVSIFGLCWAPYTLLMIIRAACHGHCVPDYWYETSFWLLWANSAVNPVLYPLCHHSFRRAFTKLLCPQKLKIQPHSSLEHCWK

Mus musculus [34] = test: Analgesic activity in CCI-induced neuropathic pain mouse model assessed as effect on tactile allodynia at 5 mg/kg,ip administration measured after 30 to 180 mins by von frey test; format: functional, organism-based; conditions: time lower 30.0 min, time upper […]; in short: as §3
Mus musculus [35] = test: Analgesic activity in CCI-induced neuropathic pain mouse model assessed as effect on spinal response at 10 mg/kg,ip administration measured after 190 mins by tail flick test; format: functional, organism-based; in short: as §3
Mus musculus [36] = test: Antiallodynic activity against oxaliplatin-induced peripheral neuropathy mouse model assessed as increase in pain threshold baseline at late phase at 5 mg/kg,ip administrated in presence of oxaliplatin measured after 7 days by von frey test; format: functional, organism-based; conditions: time 7.0 day; in short: as §1
[37] = target: Sigma non-opioid intracellular receptor 1 (Cavia porcellus, UniProt Q60492); test: Displacement of [3H](+)-pentazocine from sigma 1 receptor in guinea pig brain membrane assessed as inhibition constant by liquid scintillation counter analysis; format: cell membranes
Sequence of Sigma non-opioid intracellular receptor 1 (Q60492 whole entry): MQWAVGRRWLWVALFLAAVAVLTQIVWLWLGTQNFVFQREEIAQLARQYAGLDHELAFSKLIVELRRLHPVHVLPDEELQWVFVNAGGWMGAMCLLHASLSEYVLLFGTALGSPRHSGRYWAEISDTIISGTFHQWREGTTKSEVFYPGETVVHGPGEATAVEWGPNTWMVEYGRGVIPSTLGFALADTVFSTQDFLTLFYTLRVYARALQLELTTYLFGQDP

[38] = Neurotoxicity against mouse assessed as sedative effect at 15 mg/kg,ip observed after 30 mins of administration; format: toxicity, organism-based; conditions: in vivo, 0.5 h; in short: as §2
[39] = Neurotoxicity against mouse assessed as decrease in time spent on rod at 15 mg/kg,ip administration at 24 rpm by rotarod test; format: toxicity, organism-based; conditions: in vivo; in short: as §4
[40] = Neurotoxicity against mouse assessed as decrease in time spent on rod at 15 mg/kg,ip administration at 18 rpm by rotarod test; format: toxicity, organism-based; conditions: in vivo; in short: as §4

- IC50 (Histamine H3 receptor): 215 nM
Structure (SMILES): N#Cc1ccc(-c2ccc(OCCCN3CCC(c4ccncc4)CC3)cc2)cc1
- Activity (Mus musculus [1]): 69.3%
- Activity [2]: Toxic
- Activity (Mus musculus [3]): Active
- Activity (Mus musculus [4]): 67.6%
- Activity (Mus musculus [5]): Dose-Dependent Effect
- Activity (Mus musculus [6]): Active
- Activity (Mus musculus [7]): Active
- Activity [8]: Toxic
- Activity (Mus musculus [9]): Active
- Activity (Mus musculus [10]): 77.7%
- Activity (Mus musculus [11]): Active
- Activity (Mus musculus [12]): Active
- Activity (Mus musculus [13]): Active
- Activity (Mus musculus [14]): Active
- Activity (Mus musculus [15]): inactive
- Activity (Mus musculus [16]): Active
- Activity (Mus musculus [17]): Active
- Activity (Mus musculus [18]): Active
- Activity (Mus musculus [19]): Active
- Activity (Mus musculus [20]): 66.6%
- Activity (Mus musculus [21]): Active
- Activity (Mus musculus [22]): Active
- Activity (Mus musculus [23]): inactive
- Activity (Mus musculus [24]): 63.5%
- Activity (Mus musculus [25]): inactive
- Activity (Mus musculus [26]): Active
- ED50 [27]: 21.97 mg/kg
- Activity [28]: Toxic
- Activity (Mus musculus [29]): inactive
- Activity (Mus musculus [30]): inactive
- Activity (Mus musculus [31]): 50.4%
- Activity (Mus musculus [32]): inactive
- Activity [33]: Toxic
- Activity (Mus musculus [34]): inactive
- Activity (Mus musculus [35]): Active
- Activity (Mus musculus [36]): inactive

- Ki [37]: 1170 nM
Structure (SMILES): c1cc(OCCCN2CCCCC2)ccc1CN1CCCCC1 [JNJ-5207852]

- IC50 (Histamine H3 receptor): 83.7 nM
Structure (SMILES): c1ccc(Nc2ccc(OCCCN3CCCCC3)cc2)cc1
- Activity [38]: Toxic
- Activity [39]: Toxic
- Activity [40]: Toxic
